Published values collected from several papers.
Lines come from different studies, so protocols differ. pIC50: −log10 of the molar value.

O=C(CN1C(=O)/C(=C/c2ccccc2O)SC1=S)Nc1ccccc1 — inhibition (A549; cell growth or viability, MTT; 10 µM): 34.5%
CC1(C)S[C@@H]2[C@H](NC(=O)[C@H](N)c3ccccc3)C(=O)N2[C@H]1C(=O)O — MIC (Moraxella catarrhalis; microbial growth, broth dilution; ATCC25238): < 0.25 µg/mL
O=C(Nc1ccccc1-c1ccc(F)c(F)c1)c1nccnc1C(F)(F)F — EC50 (Colletotrichum gloeosporioides; microbial growth): > 100 µg/mL
O=C(CN1C(=O)/C(=C/c2ccccc2Cl)SC1=S)Nc1ccccc1 — inhibition (PC-3; cell growth or viability, MTT; 10 µM): 22.6%
O=C(Cc1c[nH]c2ccccc12)Nc1cccc(Br)c1 — pIC50 (ABTS scavenging): 5.94
COc1cc(Nc2nccc(-c3cnn4nc(OC)ccc34)n2)cc(C(F)(F)F)c1 — pIC50 (NCI-H2286; cell growth or viability, ATP luminescence): 6.80
COc1cc(NC(=O)Cc2c[nH]c3ccccc23)ccc1C — pIC50 (ABTS scavenging): 5.95
COc1ccc(-c2ccc(-c3ccc(C(=N)N)nc3)s2)cc1Cl — GI50 (U-251; cell growth or viability, SRB): 1.82 µM
O=C(CN1C(=O)/C(=C/c2ccc[nH]2)SC1=S)Nc1ccccc1 — inhibition (A549; cell growth or viability, MTT; 10 µM): 21.4%
CC(C)C[C@H](NC(=O)[C@H](Cc1ccccc1)NC(=O)c1cnccn1)B(O)O — pIC50 (NCI-H1048; cell growth or viability, ATP luminescence): 7.77
O=C(CN1C(=O)/C(=C/c2cccc(O)c2)SC1=S)Nc1ccccc1 — inhibition (PC-3; cell growth or viability, MTT; 10 µM): 12.6%
Cc1ccc(Cl)cc1NC(=O)Cc1c[nH]c2ccccc12 — pIC50 (ABTS scavenging): 5.89
